Rows were chosen to be rich in hits. Some 1.9% of all compounds tested hit in one or more screens of this group.
NadD block = inhibitors of Staphylococcus aureus NadD; inhibition, % at 20 µM; AID 602399; purified NadD enzyme, colorimetric absorbance read-out; 360,000 compounds, 0.78% hits; in the data active means inhibition above about 26%
Xi reactivation = reactivates the inactive X chromosome in mouse fibroblasts; activation, % at 7.58 µM; XiGFP mouse fibroblasts, % GFP-positive cells imaging, 3 d; cells co-treated with 5-aza-dC sensitizer; scaled so ellipticine positive control = 100%; 360,000 compounds, 0.055% hits;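 active means mean normalized replicate activation at least 10% and every replicate at or above 10%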
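Schedule: 3 d treatment, 15 min room-temperature fixation; system: 68-5-11 XiGFP fibroblast line; buffer or medium: DMEM plus 5-aza-dC sensitizer; control set: ellipticine 6 µM positive control; compound: one concentration, pinned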
ABHD5 PLIN5 PPI = blocks binding of human ABHD5 to perilipin-5; Split G. princeps luciferase complementation, luminescence, 4 h; inhibition, % at 4 µM; 360,000 compounds, 0.78% hits; AID 602281;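 active means inhibition above the mean inhibition across every tested compound plus 3 SD, cut at about 22% in these data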
Target sequence (Q00G26 whole entry, looked up): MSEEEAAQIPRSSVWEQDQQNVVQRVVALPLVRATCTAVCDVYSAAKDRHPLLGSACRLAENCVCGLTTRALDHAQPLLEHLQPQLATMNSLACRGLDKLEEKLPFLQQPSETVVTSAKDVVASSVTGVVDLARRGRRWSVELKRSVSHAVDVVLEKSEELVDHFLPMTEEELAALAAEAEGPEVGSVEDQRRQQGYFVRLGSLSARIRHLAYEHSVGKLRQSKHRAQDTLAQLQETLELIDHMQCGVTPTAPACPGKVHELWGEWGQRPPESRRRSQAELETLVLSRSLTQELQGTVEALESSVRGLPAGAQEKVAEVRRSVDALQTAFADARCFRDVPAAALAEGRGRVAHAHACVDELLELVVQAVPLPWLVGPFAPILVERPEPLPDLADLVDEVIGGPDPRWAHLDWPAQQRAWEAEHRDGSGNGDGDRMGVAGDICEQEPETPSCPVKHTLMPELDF
Target sequence (Q8WTS1 whole entry, looked up): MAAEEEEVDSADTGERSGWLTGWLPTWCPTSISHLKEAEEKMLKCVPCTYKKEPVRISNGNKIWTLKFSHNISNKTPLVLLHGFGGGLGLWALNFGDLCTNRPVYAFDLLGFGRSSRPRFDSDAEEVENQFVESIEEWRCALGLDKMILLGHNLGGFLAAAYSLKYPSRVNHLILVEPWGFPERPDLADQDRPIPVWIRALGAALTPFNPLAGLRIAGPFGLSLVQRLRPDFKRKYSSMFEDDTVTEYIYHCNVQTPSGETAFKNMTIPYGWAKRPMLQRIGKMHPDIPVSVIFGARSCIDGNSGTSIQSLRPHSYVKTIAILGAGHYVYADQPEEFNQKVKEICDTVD
Rpn11 block = Rpn11 (human) deubiquitinase inhibition; human 26S proteasome, Ub4-pepOG fluorescence polarization; 20S core pre-blocked with epoxomicin; O00487; 360,000 compounds, 0.59% hits; inhibition, % at 20 µM;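 active means inhibition at 20 µM, scaled to each plate's controls, above about 33%, limit read from the data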
Rin1 Abl inh = blocks binding of human Rin1 to Abl; TR-FRET Rin1/Abl binding, biochemical; 360,000 compounds, 0.4% hits; inhibition, % at 7.35 µM; AID 588664; P00519+Q13671; in the data active means inhibition above about 5%, passing the limit was not always enough
ABHD5-PLIN5 conf = ABHD5-PLIN5 interaction inhibition, confirmed; shares compounds with ABHD5 PLIN5 PPI; biochemical ABHD5-PLIN5 interaction, luminescence; inhibition, % at 4 µM; 2,200 compounds, 67% hits; in the data active means inhibition above about 23%
HNF4 split-luc = counter-screen for ABHD5-PLIN5 inhibitors: HNF4 split-luciferase; shares compounds with ABHD5 PLIN5 PPI; HNF4 dimerization, luminescence, biochemical; inhibition, % at 4 µM; 2,200 compounds, 77% hits; AID 651674;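 active means mean inhibition across replicate wells exceeding the computed hit threshold, cut at about 13% in these data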;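 further: light from luciferase halves that rejoin when HNF4 fusion proteins dimerize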
A number is an active result.

Results for Cc1noc(C)c1S(=O)(=O)Nc1ccc2c(c1)C(=O)N([C@@H](C)CO)C[C@@H](C)[C@@H](CN(C)Cc1ccc(Cl)c(Cl)c1)OCCCC[C@@H](C)O2 ?
Xi reactivation: inactive

How did COc1ccc(C2CC(c3cccs3)=Nc3ccccc3S2)cc1 (stereo not drawn) do in these assays?
NadD block: inactive; ABHD5 PLIN5 PPI: 59.5; Rpn11 block: inactive; Rin1 Abl inh: inactive; ABHD5-PLIN5 conf: inactive; HNF4 split-luc: inactive

What do the screens show for `CC(=O)Nc1ccc(S(=O)(=O)N[C@@H](C)C(=O)OCc2cc([N+](=O)[O-])cc3c2OCOC3)cc1`?
NadD block: inactive; Xi reactivation: inactive; ABHD5 PLIN5 PPI: inactive; Rpn11 block: inactive; Rin1 Abl inh: inactive

What do the screens show for `C[C@@H]1C/C=C\C[C@H](c2ccc3c(c2)OCO3)NC(=O)[C@@H](c2ccccc2)CC(=O)N1`?
Xi reactivation: inactive

Results for CCOc1cc(CNCCO)cc(Br)c1OCc1ccccc1Cl ?
NadD block: inactive; ABHD5 PLIN5 PPI: 28.1; Rpn11 block: inactive; Rin1 Abl inh: inactive; ABHD5-PLIN5 conf: inactive; HNF4 split-luc: inactive

What do the screens show for `CCOC(=O)c1nc2cc3n(c(C)c-2c1C)C(C)C(C)=C3C` (stereo not drawn)?
NadD block: inactive; ABHD5 PLIN5 PPI: inactive; Rpn11 block: inactive; Rin1 Abl inh: inactive

Results for COc1ccccc1NCC(O)Cn1c2ccccc2c2ccccc21 (stereo not drawn) ?
NadD block: inactive; ABHD5 PLIN5 PPI: inactive; Rpn11 block: inactive; Rin1 Abl inh: inactive

What do the screens show for `COc1ccc(/C=C\C(=O)c2c(O)ccc3c(C)cc(=O)oc23)cc1OC`?
NadD block: inactive; ABHD5 PLIN5 PPI: 49.8; Rpn11 block: inactive; Rin1 Abl inh: inactive; ABHD5-PLIN5 conf: 74.0; HNF4 split-luc: 60.9

How did COc1ccc(S(=O)(=O)N2CCCCCC2)cc1NC(C)C(=O)Nc1ccc(NC(C)=O)cc1 (stereo not drawn) do in these assays?
NadD block: inactive; Xi reactivation: inactive; ABHD5 PLIN5 PPI: 47; Rpn11 block: inactive; Rin1 Abl inh: inactive; ABHD5-PLIN5 conf: inactive; HNF4 split-luc: inactive

Results for COc1ccccc1-c1ccc(C2[C@@H]3CN(S(=O)(=O)c4ccccc4)C[C@H]2N3)cc1 (stereo partly drawn) ?
Xi reactivation: inactive

How did CCC(=O)Nc1ccc2c(c1)C(=O)N(C)C[C@H](OC)[C@H](C)CN(C(=O)CN1CCOCC1)[C@@H](C)CO2 do in these assays?
Xi reactivation: inactive

What do the screens show for `CCC(=O)N1C[C@H](C)[C@H](OC)CN(C)C(=O)c2cc(NC(=O)c3cc(C)on3)ccc2OC[C@@H]1C`?
Xi reactivation: inactive

What do the screens show for `COc1ccc(-c2csc(NC(=O)CSc3nc(C)cs3)n2)cc1`?
NadD block: inactive; ABHD5 PLIN5 PPI: inactive; Rpn11 block: inactive; Rin1 Abl inh: inactive

What do the screens show for `COc1ccccc1/C=C/C=C1\Oc2c(ccc(O)c2CN2CCN(CCO)CC2)C1=O`?
NadD block: inactive; Xi reactivation: inactive; ABHD5 PLIN5 PPI: inactive; Rin1 Abl inh: inactive

Results for COc1cccc(C(=O)Oc2cc3c4c(c2)C(C)=CC(C)(C)N4C(=O)C3=O)c1 ?
NadD block: inactive; ABHD5 PLIN5 PPI: 32.8; Rpn11 block: inactive; Rin1 Abl inh: inactive; ABHD5-PLIN5 conf: 42.6; HNF4 split-luc: 45.8

What do the screens show for `BrC(=C\c1ccccc1)/C=N/Nc1ccc2nncn2n1`?
NadD block: inactive; Xi reactivation: inactive; ABHD5 PLIN5 PPI: inactive; Rpn11 block: inactive; Rin1 Abl inh: inactive

What do the screens show for `CN(C)CCCN(C(=O)CCc1ccccc1)c1nc2ccc(Br)cc2s1`?
NadD block: inactive; Xi reactivation: inactive; ABHD5 PLIN5 PPI: 39.0; Rpn11 block: inactive; Rin1 Abl inh: inactive; ABHD5-PLIN5 conf: 26.5; HNF4 split-luc: inactive

Results for CN(C)c1ccc(/C=C/c2ccc3ccccc3[n+]2C)cc1 ?
NadD block: inactive; Xi reactivation: inactive; ABHD5 PLIN5 PPI: 29.4; Rpn11 block: inactive; Rin1 Abl inh: inactive; ABHD5-PLIN5 conf: 22.7; HNF4 split-luc: 29.8

What do the screens show for `O=C(Nc1cccc(Cl)c1)N[C@H]1CC[C@@H](CCNC(=O)C2CCOCC2)O[C@H]1CO`?
Xi reactivation: inactive

What do the screens show for `O=C(C=Cc1cccs1)c1ccc(Cl)s1`?
NadD block: inactive; Xi reactivation: inactive; ABHD5 PLIN5 PPI: 24; Rpn11 block: inactive; Rin1 Abl inh: inactive; ABHD5-PLIN5 conf: 60; HNF4 split-luc: 40

Results for COc1ccc(S(=O)(=O)N(C(=O)C(C)C)c2ccc3oc(=O)sc3c2)cc1 ?
NadD block: inactive; ABHD5 PLIN5 PPI: 31.7; Rpn11 block: inactive; Rin1 Abl inh: inactive; ABHD5-PLIN5 conf: inactive; HNF4 split-luc: 39.2

How did COC(=O)c1ccc(C2/C(=C(\O)c3ccc4c(c3)OCCO4)C(=O)C(=O)N2CCCN2CCOCC2)cc1 (stereo not drawn) do in these assays?
NadD block: inactive; Xi reactivation: inactive; ABHD5 PLIN5 PPI: inactive; Rpn11 block: inactive; Rin1 Abl inh: inactive

What do the screens show for `N#C/C(=C/c1cccc(O)c1)C(=O)NCc1ccc(Cl)cc1`?
NadD block: inactive; Xi reactivation: inactive; ABHD5 PLIN5 PPI: 24; Rpn11 block: inactive; Rin1 Abl inh: inactive; ABHD5-PLIN5 conf: 64; HNF4 split-luc: 55

Results for O=C(/C=C/Nc1ccccc1)c1ccccc1 ?
NadD block: inactive; ABHD5 PLIN5 PPI: inactive; Rpn11 block: inactive; Rin1 Abl inh: inactive

Results for O=c1[nH][nH]c2c1[C@H](c1ccc(F)cc1)O[C@H](C1CCCCC1)C2 ?
NadD block: inactive; Xi reactivation: inactive; ABHD5 PLIN5 PPI: 28; ABHD5-PLIN5 conf: inactive; HNF4 split-luc: 26

How did COc1ccccc1C(=O)COC(=O)c1cc(=O)[nH]c2ccccc12 do in these assays?
NadD block: inactive; Xi reactivation: inactive; ABHD5 PLIN5 PPI: inactive; Rpn11 block: inactive; Rin1 Abl inh: inactive

What do the screens show for `CC(O)/C=C/c1ccc2ccccc2n1` (stereo not drawn)?
NadD block: inactive; ABHD5 PLIN5 PPI: 23.5; Rpn11 block: inactive; Rin1 Abl inh: inactive; ABHD5-PLIN5 conf: 23.4; HNF4 split-luc: 26.1

How did Cc1scc(C(=O)NCc2ccco2)c1-c1ccccc1 do in these assays?
NadD block: inactive; ABHD5 PLIN5 PPI: 28; Rpn11 block: inactive; Rin1 Abl inh: inactive; ABHD5-PLIN5 conf: 23; HNF4 split-luc: 22

How did C[C@H]1CCCCO[C@@H](CN(C)C(=O)NC2CCCCC2)[C@@H](C)CN([C@@H](C)CO)C(=O)c2cc(NS(=O)(=O)c3ccc(F)cc3)ccc2O1 do in these assays?
Xi reactivation: inactive

What do the screens show for `O=C(/C=C\c1ccccc1OC(=O)c1ccccc1F)c1cc2ccccc2o1`?
NadD block: inactive; Xi reactivation: inactive; ABHD5 PLIN5 PPI: 69.9; Rpn11 block: inactive; Rin1 Abl inh: inactive; ABHD5-PLIN5 conf: 100.3; HNF4 split-luc: 97.6
